Assay outcomes from PubChem BioAssay.
697 NFkB inh: lowers PMA/ionomycin-induced NF-kB signal in 697 B cells. 330,000 compounds, 0.33% hits. AID 435022. inhibition, % at 4 µM. 697 B-cell NF-kB luciferase reporter, 16 h; in the data active = inhibition above about 35%
miR122 inh: blocks miR-122 activity in Huh7 sensor cells | Huh7 miR-122 Renilla luciferase sensor, 48 h; neutral wells = 0, positive control = 100 | activation (reporter increase), % at 12.5 µM | 340,000 compounds, 0.3% hits;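 active = mean replicate activation score at least 90 and every replicate individually at or above 90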;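 note: higher luciferase means less miR-122 activity so hits act as miR-122 inhibitors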
NR2E3 ag-1: activates human photoreceptor nuclear receptor NR2E3; Q9Y5X4; AID 2300; 320,000 compounds, 0.12% hits; inhibition of corepressor binding, % at 4.78 µM; GST-NR2E3/biotin-RetCOR TR-FRET, 1536-well;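 active = percent inhibition above the cutoff of mean plus 3 SD of all tested compounds, set per screening campaign, cut at about 20% in these data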;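 note: 0% = DMSO wells and 100% = biotin wells as full block of FRET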
Target sequence (Q9Y5X4 whole entry, looked up): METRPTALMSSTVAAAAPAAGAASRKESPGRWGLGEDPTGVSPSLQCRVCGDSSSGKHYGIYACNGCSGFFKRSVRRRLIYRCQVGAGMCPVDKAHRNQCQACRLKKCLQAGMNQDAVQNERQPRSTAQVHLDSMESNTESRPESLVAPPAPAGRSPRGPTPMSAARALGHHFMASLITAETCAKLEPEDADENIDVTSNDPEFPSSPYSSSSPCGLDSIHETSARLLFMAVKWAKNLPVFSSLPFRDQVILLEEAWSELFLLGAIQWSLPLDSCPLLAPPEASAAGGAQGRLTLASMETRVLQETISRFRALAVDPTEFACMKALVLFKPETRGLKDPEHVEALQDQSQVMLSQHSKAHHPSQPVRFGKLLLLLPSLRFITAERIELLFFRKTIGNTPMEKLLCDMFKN
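System: GST-NR2E3 and biotin-RetCOR proteins; probe or stimulus: 7 nM biotin-RetCOR; doses: compound at 4.8 µM, single dose; schedule: Compound–protein incubation for 5 h at 4 °C; detection: time-resolved FRET; read-out: percent inhibition; controls: biotin wells as high control, 0.6% DMSO wells as low control; format: 1536-well plates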
Jurkat NFkB inh: lowers PMA/ionomycin-induced NF-kB signal in Jurkat cells. PMA/ionomycin-induced NF-kB luciferase reporter, luminescence. AID 435003. 330,000 compounds, 0.53% hits. inhibition, % at 4 µM; in the data active = inhibition above about 50%
NR2E3 ag-2: human photoreceptor-specific nuclear receptor agonism; Q9Y5X4; CHO-S Gal4-NCOR/VP16-NR2E3 two-hybrid, luciferase; inhibition of corepressor binding, % at 3.98 µM; 360,000 compounds, 0.35% hits; AID 602229;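 active = inhibition above the mean of all tested compounds plus 3 SD, cut at about 70% in these data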;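 note: 0% = DMSO with NR2E3 transfected cells and 100% = cells lacking NR2E3 construct; higher means lower luciferase signal from less NR2E3 corepressor binding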
FGF22 binding: binders of recombinant human FGF22 by thermal shift | AID 651658 | activity (Tm shift, normalised), % at 9.99 µM | SYPRO orange fluorescence; percent of sucrose octasulfate shift, DMSO zero | 340,000 compounds, 1.5% hits;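 active = mean Tm shift, scaled 0 neutral to 100 positive control, at about 1.3% or above, every replicate too, limit read from the data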
* hit, by the source's call; . = no result shown; [ ] = remark or other dose. This is a sample that favours compounds with a hit; in the whole collection about 2.2% have one here.

SMILES	697 NFkB inh	miR122 inh	NR2E3 ag-1	Jurkat NFkB inh	NR2E3 ag-2	FGF22 binding
Cc1nnc(SCc2nnc(-c3cccs3)o2)n1Cc1ccccc1	-18.6	0.4	2.1	-1.1	-13.2	41.3
CCCNC(=O)c1ccc(C2SCC(=O)N2Cc2ccccc2)cc1 (configuration not stated)	-18.7	.	2.5	-5.3	1.8	44.4*
CCOC(=O)c1cc(-c2ccc(F)cc2)n(CC(=O)NC(C)CC)c1C (configuration not stated)	-8.2	.	-0.4	16.6	0.5	43.3*
Cc1ccc(C2CC(c3cccs3)=NN2C(=O)c2ccco2)o1 (configuration not stated)	-6.9	.	3.3	-8.8	-33.9	44.3*
COc1ccc2[nH]c(CN3CCN(CC(C)C)C(CCO)C3)c(C)c2c1 (configuration not stated)	20.8	.	0.7	4.2	-20.0	43.4*
C#CCSc1nc(-c2cccs2)ccc1C#N	23.5	.	-0.3	20.6	-56.5	.
C#CCOc1ccccc1CNc1ccccc1	-4.0	.	1.3	-17.2	7.9	43.2*
Cn1cccc1Cc1nnc(SCC(=O)Nc2ccc3c(c2)OCO3)n1CCc1ccccc1	5.0	4.0	1.3	10.9	-6.3	-0.4
COc1cccc(CNC(C)(C)CO)c1OCc1ccc(Cl)cc1	-1.4	.	-1.0	7.4	-14.9	0.2
Cc1cc(-c2nn(-c3ccccc3F)cc2CN2CCCC(CO)C2)c(C)s1 (configuration not stated)	-0.1	9.2	3.8	-2.9	-16.4	43.2*
O=C(O)CCN=Cc1c(O)c2ccccc2oc1=O	4.3	.	-0.1	-6.6	10.8	43.0*
CN(C)CCCNC(=O)c1cc2sc3ccccc3c2s1	-22.5	.	2.2	-26.6	-5.8	43.8*
CC(=O)Nc1ccc2nc(NC(=O)COc3ccccc3Cl)sc2c1	-17.2	-3.2	0.2	-9.7	-60.4	43.2*
O=C1CCCCC1C(O)(C(=O)c1ccccc1)c1ccccc1 (configuration not stated)	.	-1.3	.	.	-30.0	43.3*
CCCCCCN1C[C@H](O)[C@@H](n2cc(C3CC3)nn2)C[C@@H]1c1ccc(C)cc1	.	2.6	.	.	-16.3	43.7*
Cc1nnc(SCCOc2ccccc2)s1	7.8	.	1.3	-25.1	-2.1	44.1*
COc1ccc(NC(=O)Nc2ccc3c(c2)CC(=O)N([C@H](C)CO)C[C@H](C)[C@@H](CN(C)C(=O)Nc2ccc(C(F)(F)F)cc2)O3)cc1	.	-4.7[16.7 µM]	.	.	.	-0.3
O=c1n(-c2ccccc2)c(=O)n2n1CC(COc1ccccc1)=C([C@H](O)c1ccccc1)[C@@H]2CO	.	.	.	.	.	-0.2
N#C[C@@H]1[C@H](c2ccccc2)[C@H](CO)N1C(=O)Cc1ccccn1	.	.	.	.	.	0.1
COCC(=O)N[C@@H]1C=C[C@@H](CC(=O)NCc2ccccc2OC)O[C@@H]1CO	.	.	.	.	.	0.1
C[C@H](CO)N1C[C@H](C)[C@H](CN(C)C(=O)Nc2cccc3ccccc23)OCCCC[C@H](C)Oc2ccc(NS(=O)(=O)c3cn(C)cn3)cc2C1=O	.	10.2[16.7 µM]	.	.	.	0.0
Cc1ccc(S(=O)(=O)NCCC(=O)Nc2ccc(Cl)c(Cl)c2)cc1C	3.0	-2.0	-0.9	5.8	14.0	46.6*
CC(C)NC(=O)Nc1cccc2c1O[C@H](CN(C)CC1CC1)[C@@H](C)CN([C@H](C)CO)C2=O	.	10.4[16.7 µM]	.	.	.	0.1
COc1cccc(S(=O)(=O)NCc2ccc(C(=O)Nc3ccc(Cl)c(Cl)c3)cc2)c1	-29.9	-18.8	4.9	0.7	13.3	.
Cc1ccc2cccc(Oc3cnccn3)c2n1	13.7	1.2	0.0	-13.3	-13.9	.
COc1cc(-c2nc3cccc(C)n3c2NCC2CCCO2)ccc1O (configuration not stated)	20.4	.	-1.2	19.1	-40.8	43.1*
CCOc1ccccc1NC(=O)c1nc(-c2ccccc2)oc1C	-17.5	.	-3.0	14.5	-30.6	43.0*
